Results reported in ChEMBL document CHEMBL4145611, “Discovery of Marinoquinolines as Potent and Fast-Acting Plasmodium falciparum Inhibitors with in Vivo Activity” (J Med Chem, 2018).
Calls of active or inactive are those of the source. The rule behind the calls is not given here.

Key:
[1] = test system: Plasmodium falciparum; experiment: Antiplasmodial activity against chloroquine-sensitive blood parasite forms of Plasmodium falciparum 3D7 infected in RBC by SYBR green assay; assay type: functional, organism-based; settings: 3D7, Erythrocyte
In short: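 3D7 blood-stage cultures, sorbitol-synchronized twice beforehand, used at 5-10% parasitemia with >80% rings, diluted to 0.5% parasitemia and 2% hematocrit with graded compound (0.05% DMSO), triplicate; artesunate and chloroquine controls. SYBR green I lysis-buffer fluorescence at 485/535 nm; IC50 from curve fit relative to drug-free medium.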

[2] = test system: HepG2; experiment: Cytotoxicity against human HepG2 cells assessed as reduction in cell viability after 24 hrs by MTT assay; assay type: cell-based; settings: HepG2, 24 h
In short: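 HepG2 cells in RPMI-1640 with 10% heat-inactivated serum, seeded 5×10^3 per well, allowed to adhere 18 h at 37 °C, then exposed to compound (400–6.2 µM) for 24 h at 37 °C, 5% CO2. MTT (5 mg/mL) for 3 h, formazan dissolved in DMSO, absorbance 570 nm with 630 nm background; viability as percent of untreated control.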

[3] = Therapeutic index, ratio of EC50 for human HepG2 cells to IC50 for chloroquine-sensitive blood parasite forms of Plasmodium falciparum 3D7; assay type: toxicity; settings: read-out: TI
[4] = test system: Plasmodium falciparum; experiment: Plasmodicidal activity against Plasmodium falciparum 3D7A infected in erythrocytes assessed as parasite survival at 10 times IC50 pre-incubated for 24 hrs followed by compound washout and measured after 24 hrs by […] incorporation assay (reference value: 100%); assay type: functional
[5] = test system: Plasmodium falciparum; experiment: Plasmodicidal activity against Plasmodium falciparum 3D7A infected in erythrocytes assessed as parasite survival at 10 times IC50 pre-incubated for 48 hrs followed by compound washout and measured after 24 hrs by […] incorporation assay (reference value: 100%); assay type: functional
[6] = test system: Plasmodium falciparum; experiment: Antiplasmodial activity against chloroquine-sensitive asynchronous form of Plasmodium falciparum 3D7 infected in RBC after 72 hrs by SYBR green assay; assay type: functional, organism-based; settings: 3D7, Erythrocyte
In short: (§1)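 Sorbitol-synchronized 3D7 cultures of each stage (or asynchronous) diluted to 0.5% parasitemia, 2% hematocrit, exposed to graded compound concentrations (0.05% DMSO) for 72 h in triplicate. Read-out: lysis buffer (20 mM Tris pH 7.5, 5 mM EDTA, 0.008% saponin, 0.08% Triton X-100) with SYBR green I 1:20000, fluorescence 485/535 nm, uninfected erythrocytes as background; IC50 by curve fitting versus drug-free growth.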

[7] = test system: Plasmodium falciparum; experiment: Antiplasmodial activity against chloroquine-sensitive ring form of Plasmodium falciparum 3D7 infected in RBC after 72 hrs by SYBR green assay; assay type: functional, organism-based; settings: 3D7, Erythrocyte; in short: as §1
[8] = test system: Plasmodium falciparum; experiment: Antiplasmodial activity against chloroquine-sensitive trophozoite form of Plasmodium falciparum 3D7 infected in RBC after 72 hrs by SYBR green assay; assay type: functional, organism-based; settings: 3D7, Erythrocyte; in short: as §1
[9] = test system: Plasmodium falciparum; experiment: Antiplasmodial activity against chloroquine-sensitive schizont form of Plasmodium falciparum 3D7 infected in RBC after 72 hrs by SYBR green assay; assay type: functional, organism-based; settings: 3D7, Erythrocyte; in short: as §1
[10] = test system: Plasmodium falciparum; experiment: Antiplasmodial activity against early ring stage form of Plasmodium falciparum assessed as induction of alterations in parasite morphology at 10 times IC50 concentration after 8 to 16 hrs by microscopic analysis; assay type: functional, organism-based
[11] = test system: Plasmodium berghei; experiment: Antiplasmodial activity against Plasmodium berghei NK65 infected in Swiss mouse assessed as reduction in parasitemia at 50 mg/kg, po administered via gavage for 3 consecutive days post infection measured on day 5 post infection relative to control; assay type: functional; parameters: scale not given: the % may be the effect or the level left
In short: (§2)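 P. berghei NK65 suppressive test: adult Swiss outbred mice (20±2 g) inoculated ip with 1×10^5 infected red cells, randomized to groups, dosed daily for three days by oral gavage or ip injection with test compound at 50 mg/kg in 3% (v/v) DMSO; CQ 20 mg/kg and vehicle groups in parallel. Giemsa-stained tail-blood smears on days 5, 7, 9; inhibition = [(C−T)/C]×100 versus untreated control.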

[12] = test system: Plasmodium berghei; experiment: Antiplasmodial activity against Plasmodium berghei NK65 infected in Swiss mouse assessed as reduction in parasitemia at 50 mg/kg, po administered via gavage for 3 consecutive days post infection measured on day 9 post infection relative to control; assay type: functional; parameters: scale not given: the % may be the effect or the level left; in short: as §2
[13] = test system: Plasmodium berghei; experiment: Antiplasmodial activity against Plasmodium berghei NK65 infected in Swiss mouse assessed as mouse survival at 50 mg/kg, po administered for 3 consecutive days post infection measured on day 9 post infection (reference value: 19 +/- 5 days); assay type: functional
[14] = Metabolic stability in rat liver microsomes assessed as compound remaining at 4 uM after 30 mins in presence of NADPH by HPLC analysis; assay type: ADME, microsome; settings: read-out: Stability
In short: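 Rat pooled liver microsomes (final 2 mg/mL protein) in 0.1 M phosphate buffer pH 7.4 with 30 mM MgCl2 and 10 mM NADPH; compounds at 4 µM final; verapamil 0.1 mM positive control. Reactions quenched with ice-cold acetonitrile at set times; parent remaining measured by LC-MS/MS; first-order depletion rate used to derive half-life.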

[15] = test system: Plasmodium berghei; experiment: Antiplasmodial activity against Plasmodium berghei NK65 infected in Swiss mouse assessed as reduction in parasitemia at 50 mg/kg, po administered via gavage for 3 consecutive days post infection measured on day 7 post infection relative to control; assay type: functional; parameters: scale not given: the % may be the effect or the level left; in short: as §2
[16] = test system: Mus musculus; experiment: Toxicity in Swiss mouse assessed as survival at 1000 mg/kg, ip measured up to 30 days; assay type: organism-based; settings: in vivo, 720 h
In short: (§3)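 Single 1000 mg/kg dose given to mice by gavage or ip injection, 3 mice per group. Survival and body weight followed against untreated controls over 30 days of observation.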

[17] = test system: Mus musculus; experiment: Toxicity in Swiss mouse assessed as effect on body weight at 1000 mg/kg, ip measured after 30 days; assay type: organism-based; settings: in vivo, 720 h; in short: as §3

| Compound | IC50 ([1]; read-out: IC50) [µM] | EC50 [2] [µM] | selectivity ratio [3] | other results |
| --- | --- | --- | --- | --- |
| Brc1ccc(-c2nc3ccccc3c3cc[nH]c23)cc1 | > 10 |  |  |  |
| O=C(O)c1ccc(-c2nc3ccccc3c3cc[nH]c23)cc1 | 12.1 | 82 | 7 |  |
| Brc1c[nH]c2c(-c3c[nH]c4ccccc34)nc3ccccc3c12 | > 10 |  |  |  |
| COc1ccc2c(c1)nc(-c1ccccc1)c1[nH]ccc12 | 2.4 | 60 | 25 |  |
| CCc1nc2ccccc2c2cc[nH]c12 | 7.3 | 151 | 21 |  |
| Brc1ccc2[nH]cc(-c3nc4ccccc4c4cc[nH]c34)c2c1 | 12.3 | 93 | 8 | IC50 ([1]; read-out: pIC50 (converted)): 12.3 µM |
| COc1ccc2c(c1)nc(-c1c[nH]c3ccccc13)c1[nH]ccc12 | 0.061 | 20 | 328 | IC50 ([1]; read-out: pIC50 (converted)): 0.0617 µM |
| O=C1C(O)=C([C@H]2CC[C@H](c3ccc(Cl)cc3)CC2)C(=O)c2ccccc21 [ATOVAQUONE] |  |  |  | Survival [4]: 68%; Survival [5]: 40% |
| c1ccc(-c2nc3ccccc3c3cc[nH]c23)cc1 | 9.9 | > 750 | > 75 |  |
| COc1ccc2c(c1)nc(-c1ccc(N(C)C)cc1)c1[nH]ccc12 | 0.4 | 20 | 50 |  |
| COc1ccc2c(c1)nc(-c1ccc(N)cc1)c1[nH]ccc12 | 1.3 | > 750 | > 576 |  |
| COc1cc(-c2nc3ccccc3c3cc[nH]c23)cc(OC)c1OC | 9.2 | 99 | 11 |  |
| COC(=O)c1ccc(-c2nc3cc(OC)ccc3c3cc[nH]c23)cc1 | 1.3 | > 250 | > 192 |  |
| COc1cc(OC)cc(-c2nc3cc(OC)ccc3c3cc[nH]c23)c1 | 1 | > 250 | > 250 | IC50 ([1]; read-out: pIC50 (converted)): 1 µM |
| COc1ccc2c(c1)nc(-c1ccccc1)c1[nH]cc(Br)c12 | 2.1 | 111 | 53 |  |
| COC(=O)c1ccc(-c2nc3ccccc3c3cc[nH]c23)cc1 | 4 | > 250 | > 63 | IC50 ([1]; read-out: pIC50 (converted)): 3.98 µM |
| COc1cc(OC)cc(-c2nc3ccccc3c3cc[nH]c23)c1 | 4.9 | > 250 | > 51 |  |
| COc1ccc2c(c1)nc(-c1ccc(C(=O)O)cc1)c1[nH]ccc12 | > 10 |  |  |  |
| COc1ccc2c(c1)nc(Cc1ccccc1)c1[nH]ccc12 | 14.3 | 478 | 33 |  |
| c1ccc2c(c1)nc(-c1c[nH]c3ccccc13)c1[nH]ccc12 [MARINOQUINOLINE E] | 10.4 | > 750 | > 72 |  |

| Compound | IC50 ([1]; read-out: IC50) [µM] | EC50 [2] [µM] | selectivity ratio [3] | other results |
| --- | --- | --- | --- | --- |
| Clc1ccc(-c2nc3ccccc3c3cc[nH]c23)cc1 | 10.5 | > 250 | > 24 |  |
| COc1ccc2c(c1)nc(C)c1[nH]cc(Br)c12 | 5.4 | > 250 | > 46 |  |
| CC(C)Cc1nc2ccccc2c2cc[nH]c12 | 4.1 | > 250 | > 61 |  |
| COc1ccc(-c2nc3ccccc3c3cc[nH]c23)cc1 | 6.7 | > 250 | > 37 |  |
| Cc1nc2ccccc2c2cc[nH]c12 [MARINOQUINOLINE A] | > 10 |  |  |  |
| c1ccc(Cc2nc3ccccc3c3cc[nH]c23)cc1 [MARINOQUINOLINE C] | > 10 |  |  |  |
| COc1ccc2c(c1)nc(-c1ccc(Cl)cc1)c1[nH]ccc12 | 0.6 | > 250 | > 417 | IC50 [6]: 0.46 µM; IC50 [7]: 0.6 µM; IC50 [8]: 0.38 µM; IC50 [9]: 0.5 µM; Activity [10]: Active; Activity [11]: 0%; Activity [12]: 0%; Survival [13]: 22 days; remaining at 0.5 h, 4 µM [14]: 15%; Activity [15]: 0%; Activity [16]: Non-Toxic; Activity [17]: Non-Toxic |
| COc1ccc2c(c1)nc(C)c1[nH]ccc12 | 10.5 | > 750 | > 71 |  |
| CN(C)c1ccc(-c2nc3ccccc3c3cc[nH]c23)cc1 | 5.8 | > 600 | > 104 |  |
| c1ccc2[nH]c(-c3nc4ccccc4c4cc[nH]c34)cc2c1 | 4.8 | 746 | 155 |  |
| Brc1ccc2c(c1)nc(-c1c[nH]c3ccccc13)c1[nH]ccc12 | 7.9 | > 250 | > 32 |  |
| CCc1nc2cc(OC)ccc2c2cc[nH]c12 | > 10 |  |  |  |
| COc1ccc2c(c1)nc(-c1ccc(NC(C)=O)cc1)c1[nH]ccc12 | > 10 |  |  | IC50 ([1]; read-out: pIC50 (converted)): > 10 µM |
| Nc1ccc(-c2nc3ccccc3c3cc[nH]c23)cc1 | 7.7 | 41 | 5 |  |
| Brc1ccc2c(-c3nc4ccccc4c4cc[nH]c34)c[nH]c2c1 | 6.2 | 42 | 7 |  |
| O=[N+]([O-])c1ccc(-c2nc3ccccc3c3cc[nH]c23)cc1 | > 10 |  |  |  |
| CCc1nc(N)nc(N)c1-c1ccc(Cl)cc1 [PYRIMETHAMINE] |  |  |  | Survival [4]: 55%; Survival [5]: 11% |
| C[C@H]1[C@H](OC(=O)CCC(=O)O)O[C@@H]2O[C@@]3(C)CC[C@H]4[C@H](C)CC[C@@H]1[C@@]24OO3 [ARTESUNATE] |  |  |  | Survival [4]: 14%; Survival [5]: 5% |
| COc1ccc2c(c1)nc(-c1ccc([N+](=O)[O-])cc1)c1[nH]ccc12 | 1.9 | 144 | 76 |  |
| COc1ccc2c(c1)nc(CC(C)C)c1[nH]ccc12 | 0.5 | 35 | > 70 | IC50 [6]: 0.42 µM; IC50 [7]: 0.5 µM; IC50 [8]: 0.42 µM; IC50 [9]: 0.4 µM; Activity [10]: Active; Activity [11]: 0%; Activity [12]: 0%; Survival [13]: 23 days; remaining at 0.5 h, 4 µM [14]: 24%; Activity [15]: 0% |
